According to PMC9977399 (Chemical Science, 2023):

Columns and labels:
[1] = system: lamin A processing in staurosporine-treated Jurkat T cells; assay: western blot of lamin A processing upon inhibitor treatment; assay type: cell-based, human; conditions: inhibitor 5 or 25 μM, 2 h preincubation, staurosporine 5 μM, 4 h
Outline: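 Low-passage Jurkat T cells (100000 per 0.5 mL) were pretreated 2 h with inhibitor (5 or 25 μM, 1% DMSO; control 1% DMSO), then given staurosporine 5 μM for 4 or 8 h. Lysates were boiled in SDS/DTT and run on 4–12% Bis-Tris SDS–PAGE, then nitrocellulose, blocked with 2% BSA/TBS-T. Primary antibodies (caspase 3, PARP, caspase 6, lamin A/C; 1:1000, overnight 4 °C) were followed by fluorescent secondaries. Bands were quantified from 700/800 nm scans.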

caspase 6 [2] = molecular target: T1, caspase 6 (Homo sapiens, UniProt P55212); assay: kinetic of AIE substrates; assay type: biochemical; conditions: caspases 3 and 6 at 10 nM or 50 nM, ex 312/em 450 nm, 30 min
T1 sequence (P55212 24-179 limits assumed): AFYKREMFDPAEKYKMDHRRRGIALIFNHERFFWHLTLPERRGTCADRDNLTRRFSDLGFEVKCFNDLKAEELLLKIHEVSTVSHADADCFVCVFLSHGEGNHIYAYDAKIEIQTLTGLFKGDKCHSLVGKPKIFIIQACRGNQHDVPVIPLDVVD
T1 sequence (P55212 194-293 limits assumed): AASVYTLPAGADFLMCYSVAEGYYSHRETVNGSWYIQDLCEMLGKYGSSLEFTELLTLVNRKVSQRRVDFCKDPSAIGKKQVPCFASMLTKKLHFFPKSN
Outline: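 Recombinant human caspases 3 and 6 were active-site titrated with zVAD-fmk and used at 10 or 50 nM. Buffer: 10% w/v sucrose, 20 mM PIPES, 10 mM NaCl, 1 mM EDTA, 10 mM DTT, pH 7.2–7.4. Enzyme was preincubated 15 min, then added to AIE substrates from DMSO at varied final concentrations, 37 °C. Relative hydrolysis rate came from the linear fluorescence segment. At least three replicates, mean ± SD.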

caspase 6 [3] = molecular target: T1, caspase 6; assay: kobs/I inhibition parameter of AOMK inhibitors; assay type: biochemical; conditions: substrate Ac-VEID-ACC 100 μM, 37 °C
Outline: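 Recombinant human caspase 6 was active-site titrated with zVAD-fmk and preactivated 15 min at 37 °C in sucrose/PIPES/NaCl/EDTA/DTT buffer, pH 7.2–7.4. Serial inhibitor dilutions with substrate were pre-equilibrated 15 min at 37 °C, then enzyme was added. ACC fluorescence (ex 355/em 460 nm) was read for 30 min from start under pseudo-first-order conditions. Second-order kobs/I: at least three independent runs, mean ± SD.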

caspase 9 = molecular target: T2, caspase 9 (Homo sapiens, UniProt P55211); assay: kobs/I inhibition parameter of AOMK inhibitors; assay type: biochemical; conditions: substrate Ac-LEHD-ACC 100 μM, 37 °C
T2 sequence (P55211 1-315 limits assumed): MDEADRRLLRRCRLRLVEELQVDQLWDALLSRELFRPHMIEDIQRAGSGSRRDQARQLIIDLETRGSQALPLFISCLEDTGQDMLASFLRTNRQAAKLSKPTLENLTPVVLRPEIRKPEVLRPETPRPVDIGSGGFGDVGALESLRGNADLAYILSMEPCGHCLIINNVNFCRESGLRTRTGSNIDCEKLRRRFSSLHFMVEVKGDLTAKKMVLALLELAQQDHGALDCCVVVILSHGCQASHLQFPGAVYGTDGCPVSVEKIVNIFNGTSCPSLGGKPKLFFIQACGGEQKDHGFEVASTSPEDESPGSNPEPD
T2 sequence (P55211 331-416 limits assumed): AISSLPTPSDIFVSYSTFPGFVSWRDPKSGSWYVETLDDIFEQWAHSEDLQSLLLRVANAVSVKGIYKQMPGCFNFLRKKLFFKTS
Outline: (§1)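 Recombinant human caspases 8, 9 or 10 were active-site titrated with zVAD-fmk and preactivated 15 min at 37 °C. Buffer: sucrose/PIPES/NaCl/EDTA/DTT, pH 7.2–7.4, plus 0.75 M sodium citrate to dimerise. Inhibitor dilutions were mixed with substrate and held 15 min at 37 °C before enzyme addition. Fluorescence (ex 355/em 460 nm) was followed 30 min; pseudo-first-order kobs/I from ≥3 experiments, mean ± SD.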

caspase 10 = molecular target: T3, caspase 10 (Homo sapiens, UniProt Q92851); assay: kobs/I inhibition parameter of AOMK inhibitors; assay type: biochemical; conditions: substrate Ac-LEHD-ACC 100 μM, 37 °C
T3 sequence (Q92851 220-415 limits assumed): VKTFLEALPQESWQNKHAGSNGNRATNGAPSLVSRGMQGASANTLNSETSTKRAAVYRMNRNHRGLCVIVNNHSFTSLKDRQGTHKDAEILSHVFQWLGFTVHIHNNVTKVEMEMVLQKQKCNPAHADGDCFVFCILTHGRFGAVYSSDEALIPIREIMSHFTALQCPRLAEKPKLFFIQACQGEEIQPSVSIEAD
T3 sequence (Q92851 416-521 limits assumed): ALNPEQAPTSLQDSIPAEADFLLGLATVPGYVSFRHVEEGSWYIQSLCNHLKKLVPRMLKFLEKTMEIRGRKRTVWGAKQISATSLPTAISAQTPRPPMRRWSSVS
Outline: as §1

caspase 8 = caspase 8 (Homo sapiens, UniProt Q14790); assay: kobs/I inhibition parameter of AOMK inhibitors; assay type: biochemical; conditions: substrate Ac-LEHD-ACC 100 μM, 37 °C
Outline: as §1

[4] = system: lamin A processing in staurosporine-treated Jurkat T cells; assay: mass cytometry, anti-lamin A; assay type: cell-based, human; conditions: inhibitor 5 or 25 μM, 2 h preincubation, staurosporine 5 μM, 4 h
Outline: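 Jurkat T cells (1,000,000 per 0.5 mL) were pretreated 2 h with inhibitor (5 or 25 μM), then given staurosporine 5 μM for 4 h. Cells were fixed in 4% PFA (20 min, 4 °C), Perm-S permeabilised and stained 2 h RT with metal-tagged antibodies (lamin A 142Nd, cleaved PARP 143Nd, caspase 6 159Tb, cleaved caspase 3 172Yb). Ir191/193 DNA stain followed; CyTOF acquisition within 12 h.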

Chain of caspase 8 (Q14790 217-374 limits assumed): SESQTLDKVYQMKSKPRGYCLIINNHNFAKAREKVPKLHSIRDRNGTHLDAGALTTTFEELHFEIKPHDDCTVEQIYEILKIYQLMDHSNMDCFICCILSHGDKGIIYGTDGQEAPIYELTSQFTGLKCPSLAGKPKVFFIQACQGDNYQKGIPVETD
Chain of caspase 8 (Q14790 385-479 limits assumed): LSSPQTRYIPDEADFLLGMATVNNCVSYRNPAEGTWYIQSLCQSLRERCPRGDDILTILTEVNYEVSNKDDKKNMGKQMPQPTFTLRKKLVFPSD

Substance	prevention of lamin A cleavage (western blot) [1]	selectivity for caspase 6 over caspase 3 (AIE substrate hydrolysis) (caspase 6 [2])	potency toward caspase 6 (kobs/I, in words) (caspase 6 [3])	inhibition of apical caspase 9 (in words) (caspase 9)	inhibition of apical caspase 10 (in words) (caspase 10)	inhibition of apical caspase 8 (in words) (caspase 8)	effect on lamin A processing (mass cytometry) [4]
Ac-EVEID-AOMK	only partially effective in preventing lamin A cleavage						
Ac-EVEID-K(T PE )-NH2 [Ac-EVEID-K-TPE]		very high selectivity over caspase 3					
Ac-EVEhFD-AOMK	only partially effective in preventing lamin A cleavage		most potent inhibitors of caspase 6				
Ac-hFVEID-AOMK	largely prevent lamin A		most potent inhibitors of caspase 6	poor inhibitor	poor inhibitor	poor inhibitor	efficiently block lamin A processing
